Measured values gathered from unrelated publications.
Each line is one published result; the experiments were not run side by side.
PGR: Progesterone receptor (PGR, Homo sapiens, UniProt P06401)
CHRM1: Muscarinic acetylcholine receptor M1 (CHRM1, Homo sapiens, UniProt P11229)
SLCO1B1: Solute carrier organic anion transporter family member 1B1 (SLCO1B1, Homo sapiens, UniProt Q9Y6L6)

SMILES	target	assay	test system	setting	measurement	result
C[C@]12CC[C@H]3[C@@H](CCC4=CC(=O)CC[C@@H]43)[C@@H]1CC[C@@H]2O	PGR	ligand displacement			IC50	0.0678 µM
Clc1cccc(N2CCNCC2)c1Cl	CHRM1	ligand displacement, radioligand		cell membranes	Ki	25.1 µM
CCOC(=O)c1cncn1[C@H](C)c1ccccc1	SLCO1B1	transporter uptake, inhibitor, fluorescence	CHO	30 min, pH 7.4	IC50	> 100 µM
CCCCCCCNCCCc1ccc([N+](=O)[O-])cc1	CHRM1	ligand displacement, radioligand			Ki	1.9 µM
CCN1C[C@]2(COC)[C@H](O)C[C@H](OC)[C@@]34[C@@H]5C[C@@]6(O)[C@H](OC(=O)c7ccccc7)[C@@H]5[C@@](OC(C)=O)([C@@H]([C@H](OC)[C@H]23)[C@@H]14)[C@@H](O)[C@@H]6OC	SLCO1B1	transporter uptake, inhibitor, fluorescence	CHO	30 min, pH 7.4	IC50	> 100 µM
Cc1nnc2n1-c1ccc(Cl)cc1C(c1ccccc1)=NC2	Cytochrome P450 1A2 (CYP1A2, Homo sapiens, UniProt P05177)	enzyme activity, inhibitor, fluorescence			IC50	> 100 µM
C[C@]1(O)CC[C@H]2[C@@H]3CCC4=CC(=O)CCC4=C3CC[C@@]21C	PGR	reporter gene, agonist			EC50	0.8 nM
CC(C)(C)[C@H](NC(=O)C(F)(F)F)C(=O)N1C[C@H]2[C@@H]([C@H]1C(=O)N[C@H](C#N)C[C@@H]1CCNC1=O)C2(C)C	Cytochrome P450 3A4 (CYP3A4, Homo sapiens, UniProt P08684)	enzyme activity, inhibitor	human, liver microsomes		Ki	22.6 µM
COC1CCN(CCC(C#N)(c2ccccc2)c2ccccc2)CC1	Potassium voltage-gated channel subfamily A member 3 (Kcna3, Mus musculus, UniProt P16390)	ion current, inhibitor, patch clamp			IC50	> 100 µM
C[C@]12CC[C@H]3[C@@H](CCC4=CC(=O)CC[C@@]43C)[C@@H]1CC[C@@H]2O	PGR	ligand displacement			IC50	> 0.5 µM
CC(C)(C)[C@H](NC(=O)C(F)(F)F)C(=O)N1C[C@H]2[C@@H]([C@H]1C(=O)N[C@H](C#N)C[C@@H]1CCNC1=O)C2(C)C	Papain (Carica papaya, UniProt P00784)	enzyme activity, inhibitor			IC50	> 10 µM
